Measured values from ChEMBL document CHEMBL2177098, “Synthesis and evaluation of novel ¹⁸F labeled 2-pyridinylbenzoxazole and 2-pyridinylbenzothiazole derivatives as ligands for positron emission tomography (PET) imaging of β-amyloid plaques” (J Med Chem, 2012).
pKi: −log10 of the molar value.

Tests used:
Intestine [1] = test: Drug uptake in ICR mouse intestine assessed per organ at 370 kBq/100 ul, iv at 30 mins by gamma-counting analysis; assay type: ADME, organism-based; details: in vivo, 0.5 h
In short: (§1)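 Male ICR mice (5 weeks, about 20 g) got 18F tracer in saline (370 KBq per 100 μL) via tail vein; n = 5 per time point, killed at 2, 10, 30, 60 min. Organs removed and γ-counted against diluted injectate; expressed as % injected dose per organ.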

Intestine [2] = test: Drug uptake in ICR mouse intestine assessed per organ at 370 kBq/100 ul, iv at 10 mins by gamma-counting analysis; assay type: ADME, organism-based; details: in vivo; in short: as §1
Intestine [3] = test: Drug uptake in ICR mouse intestine assessed per organ at 370 kBq/100 ul, iv at 2 mins by gamma-counting analysis; assay type: ADME, organism-based; details: in vivo; in short: as §1
Stomach [4] = test: Drug uptake in ICR mouse stomach assessed per organ at 370 kBq/100 ul, iv at 60 mins by gamma-counting analysis; assay type: ADME, organism-based; details: in vivo, 1 h
In short: (§2)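 Normal male ICR mice (5 weeks, about 20 g) received the ¹⁸F tracer in saline (370 KBq per 100 μL) by tail-vein injection. Groups of n = 5 were killed at 2, 10, 30 and 60 min. Organs were removed, weighed and γ-counted against diluted aliquots of the injectate, giving % dose per gram. Stomach and intestine were expressed per organ. The brain ratio is 2 min/60 min uptake. Values are mean ± SD.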

Stomach [5] = test: Drug uptake in ICR mouse stomach assessed per organ at 370 kBq/100 ul, iv at 30 mins by gamma-counting analysis; assay type: ADME, organism-based; details: in vivo, 0.5 h; in short: as §1
Stomach [6] = test: Drug uptake in ICR mouse stomach assessed per organ at 370 kBq/100 ul, iv at 10 mins by gamma-counting analysis; assay type: ADME, organism-based; details: in vivo; in short: as §1
Stomach [7] = test: Drug uptake in ICR mouse stomach assessed per organ at 370 kBq/100 ul, iv at 2 mins by gamma-counting analysis; assay type: ADME, organism-based; details: in vivo; in short: as §1
Kidney [8] = test: Drug uptake in ICR mouse kidney at 370 kBq/100 ul, iv at 60 mins by gamma-counting analysis; assay type: ADME, organism-based; details: in vivo, 1 h
In short: (§3)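 Male ICR mice (5 weeks, about 20 g) got 18F tracer in saline (370 KBq per 100 μL) via tail vein; n = 5 per time point, killed at 2, 10, 30, 60 min. Organs weighed and γ-counted; percent dose per gram wet tissue from comparison with diluted injectate aliquots.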

Kidney [9] = test: Drug uptake in ICR mouse kidney at 370 kBq/100 ul, iv at 10 mins by gamma-counting analysis; assay type: ADME, organism-based; details: in vivo; in short: as §3
Kidney [10] = test: Drug uptake in ICR mouse kidney at 370 kBq/100 ul, iv at 2 mins by gamma-counting analysis; assay type: ADME, organism-based; details: in vivo; in short: as §3
Spleen = test: Drug uptake in ICR mouse spleen at 370 kBq/100 ul, iv at 60 mins by gamma-counting analysis; assay type: ADME, organism-based; details: in vivo, 1 h; in short: as §3
Liver = test: Drug uptake in ICR mouse liver at 370 kBq/100 ul, iv at 30 mins by gamma-counting analysis; assay type: ADME, organism-based; details: in vivo, 0.5 h; in short: as §3
Heart = test: Drug uptake in ICR mouse heart at 370 kBq/100 ul, iv at 10 mins by gamma-counting analysis; assay type: ADME, organism-based; details: in vivo; in short: as §3
Brain [11] = test: Drug uptake in ICR mouse brain at 370 kBq/100 ul, iv at 60 mins by gamma-counting analysis; assay type: ADME, organism-based; details: in vivo, 1 h; in short: as §3
Brain [12] = test: Drug uptake in ICR mouse brain at 370 kBq/100 ul, iv at 30 mins by gamma-counting analysis; assay type: ADME, organism-based; details: in vivo, 0.5 h; in short: as §3
Brain [13] = test: Drug uptake in ICR mouse brain at 370 kBq/100 ul, iv at 10 mins by gamma-counting analysis; assay type: ADME, organism-based; details: in vivo; in short: as §3
Blood [14] = test: Drug uptake in ICR mouse blood at 370 kBq/100 ul, iv at 30 mins by gamma-counting analysis; assay type: ADME, organism-based; details: in vivo, 0.5 h; in short: as §3
Blood [15] = test: Drug uptake in ICR mouse blood at 370 kBq/100 ul, iv at 60 mins by gamma-counting analysis; assay type: ADME, organism-based; details: in vivo, 1 h; in short: as §3
Blood [16] = test: Drug uptake in ICR mouse blood at 370 kBq/100 ul, iv at 2 mins by gamma-counting analysis; assay type: ADME, organism-based; details: in vivo; in short: as §3
Brain [17] = test: Drug uptake in healthy human brain at 370 KBq/100 ul after 1 hr by autoradiographic analysis; assay type: ADME, tissue-based; details: in vitro
[18] = Displacement of [125I]-IMPY from amyloid beta (1 to 42) fibrils after 2 hrs by gamma-counting analysis
In short: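 Competition binding with aggregated Aβ1-42 fibrils and [125I]IMPY (60000−100000 cpm/100 μL) in 0.05% BSA (1 mL total); inhibitors 10⁻⁴−10^−8.5 M in ethanol. Incubated 37 °C for 2 h, then GF/B vacuum filtration with PBS (0.02 M, pH 7.4) washes and γ counting. Three repeats; IC50 converted to Ki by Cheng−Prusoff.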

Brain [19] = test: Drug uptake in wild type C57BL6 mouse brain at 370 KBq/100 ul after 1 hr by autoradiographic analysis; assay type: ADME, tissue-based; details: in vitro
In short: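 Paraffin brain sections from 12-month-old male control C57BL6 mice were deparaffinized through xylene and graded ethanol, then held in PBS (0.2 M, pH 7.4) for 30 min. They were incubated with the ¹⁸F tracer (370 KBq per 100 μL) for 1 h at room temperature. Sections were washed in 40% EtOH, rinsed with water for 1 min, dried, and exposed to a phosphor plate for 2 h. The same sections were then stained with thioflavin S.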

[20] = Metabolic stability in mouse plasma at 1.85 MBq after 60 mins by HPLC analysis; assay type: ADME, cell-free; details: read-out: Stability
In short: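 Purified tracer (1.85 MBq) was incubated with 100 μL mouse plasma at 37 °C for 2, 10, 30 and 60 min. Read-out was the percentage of activity remaining as intact tracer.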

[21] = n-Octanol-PBS buffer partition coefficient, log D of the compound at 1.5 MBq after 3 mins at pH 7.4; assay type: physicochemical
In short: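 The tracer was partitioned between n-octanol and PBS by vortexing for 3 min at room temperature, then centrifuged for 5 min at 3000 rpm. Samples of the octanol (50 μL) and aqueous (500 μL) layers were counted. log D is the log of the octanol/PBS counts-per-gram ratio. The octanol layer was repartitioned until values were consistent. Measured in triplicate and repeated three times.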

[22] = Chemical stability of the compound in saline solution after 6 hrs; assay type: physicochemical; details: buffer
In short: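 Tracer kept in saline solution at room temperature, and stability followed during storage for up to 6 h.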

Brain [23] = test: Drug uptake in wild type C57BL6 mouse brain at 19.2 MBq, iv after 30 mins by autoradiographic analysis; assay type: ADME, organism-based; details: in vivo, 0.5 h
Brain [24] = test: Ratio of drug uptake in brain at 2 mins to drug uptake in brain at 60 mins in ICR mouse at 370 KBq/100 ul, iv; assay type: ADME, organism-based; details: in vivo; in short: as §2
Bone [25] = test: Drug uptake in ICR mouse bone at 370 kBq/100 ul, iv at 60 mins by gamma-counting analysis; assay type: ADME, organism-based, Bone element; details: in vivo, 1 h; in short: as §3
Bone [26] = test: Drug uptake in ICR mouse bone at 370 kBq/100 ul, iv at 30 mins by gamma-counting analysis; assay type: ADME, organism-based, Bone element; details: in vivo, 0.5 h; in short: as §3
Bone [27] = test: Drug uptake in ICR mouse bone at 370 kBq/100 ul, iv at 2 mins by gamma-counting analysis; assay type: ADME, organism-based, Bone element; details: in vivo; in short: as §3
Bone [28] = test: Drug uptake in ICR mouse bone at 370 kBq/100 ul, iv at 10 mins by gamma-counting analysis; assay type: ADME, organism-based, Bone element; details: in vivo; in short: as §3
Intestine [29] = test: Drug uptake in ICR mouse intestine assessed per organ at 370 kBq/100 ul, iv at 60 mins by gamma-counting analysis; assay type: ADME, organism-based; details: in vivo, 1 h; in short: as §1

- Drug uptake (Intestine [1]): 33.66 %ID
- Drug uptake (Intestine [2]): 19.61 %ID
- Drug uptake (Intestine [3]): 9.87 %ID
- Drug uptake (Stomach [4]): 3.89 %ID
- Drug uptake (Stomach [5]): 3.11 %ID
- Drug uptake (Stomach [6]): 5.59 %ID
- Drug uptake (Stomach [7]): 3.24 %ID
- Drug uptake (Kidney [8]): 3.04 % ID/g
- Drug uptake (Kidney [9]): 3.52 % ID/g
- Drug uptake (Kidney [10]): 7.45 % ID/g
- Drug uptake (Spleen): 1.64 % ID/g
- Drug uptake (Liver): 3.95 % ID/g
- Drug uptake (Heart): 2.34 % ID/g
- Drug uptake (Brain [11]): 1.55 % ID/g
- Drug uptake (Brain [12]): 1.69 % ID/g
- Drug uptake (Brain [13]): 2.24 % ID/g
- Drug uptake (Blood [14]): 2.55 % ID/g
- Drug uptake (Blood [15]): 3.2 % ID/g
- Drug uptake (Blood [16]): 3.36 % ID/g
- Drug uptake (Brain [17]): Not Active
- pKi [18]: 8.10
- Drug uptake (Brain [19]): Not Active
- remaining at 1 h, 1.85 MBq [20]: > 95%
- logD at 0.05 h [21]: 3.52
- Stability [22]: Stable
- Drug uptake (Brain [23]): Not Active
- Ratio (Brain [24]): 4.66
- Drug uptake (Bone [25]): 2.37 % ID/g
- Drug uptake (Bone [26]): 2.34 % ID/g
- Drug uptake (Bone [27]): 1.18 % ID/g
- Drug uptake (Bone [28]): 1.11 % ID/g
- Drug uptake (Intestine [29]): 39.05 %ID
SMILES: CNc1ccc(-c2nc3cc(OCC[18F])ccc3o2)cn1
